Test results published in ChEMBL document CHEMBL1156309, “Design and optimization of a substituted amino propanamide series of renin inhibitors for the treatment of hypertension” (Bioorg Med Chem Lett, 2010).

Tests used:
[1] = target: T1, Renin (Homo sapiens, UniProt P00797); experiment: Inhibition of human recombinant renin in PBS buffer at pH 7.4
T1 sequence (P00797 whole entry): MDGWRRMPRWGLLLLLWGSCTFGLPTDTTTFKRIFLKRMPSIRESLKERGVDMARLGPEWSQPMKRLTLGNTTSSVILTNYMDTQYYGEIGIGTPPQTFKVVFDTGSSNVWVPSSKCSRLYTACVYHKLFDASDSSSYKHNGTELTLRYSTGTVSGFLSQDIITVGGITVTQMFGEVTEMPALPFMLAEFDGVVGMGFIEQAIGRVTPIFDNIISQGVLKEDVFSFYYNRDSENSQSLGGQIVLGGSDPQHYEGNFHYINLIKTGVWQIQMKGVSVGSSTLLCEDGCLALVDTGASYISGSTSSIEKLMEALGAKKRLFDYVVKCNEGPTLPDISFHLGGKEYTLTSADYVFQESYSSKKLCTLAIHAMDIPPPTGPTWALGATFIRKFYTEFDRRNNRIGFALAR
In short: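 Recombinant human renin (3 pg/µL) in PBS with 1 mM EDTA, 0.1% BSA, pH 7.4, with human tetradecapeptide (1-14) substrate and hydroxyquinoline sulfate. Compounds diluted in DMSO; incubation 3 h at 37 °C. Angl accumulation measured; percent inhibition at each concentration, IC50 from curve fit. Average of at least two replicates.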

[2] = target: T1, Renin; experiment: Inhibition of human recombinant renin in human citreated-plasma
In short: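 Pooled human citrate plasma supplemented with recombinant human renin (150 pg/mL final). Compounds in DMSO at various concentrations added to plasma mixed with trapping anti-Angl antibody (final antiserum dilution 1:50,000) in Tris/EDTA, pH 7.2; incubation 2 h at 37 °C. Angl accumulation read by immunoassay; IC50 from curve fit. Average of at least two replicates.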

[3] = test system: Canis familiaris; experiment: Antihypertensive activity in Beagle assessed as prolongation of CV intervals at 12 uM, iv after 2 days; assay type: functional, Canis lupus familiaris
In short: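 Beagle dogs given compound intravenously up to 12 µM plasma exposure. QTc, PR and QRS intervals monitored for prolongation.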

[4] = Volume of distribution at steady state in Beagle dog at 3 mg/kg, po and 1 mg/kg, iv; assay type: ADME, organism-based, Canis lupus familiaris; conditions: in vivo, read-out: Vdss
[5] = Oral bioavailability in Beagle dog at 3 mg/kg; assay type: ADME, organism-based, Canis lupus familiaris; conditions: in vivo
[6] = target: Cytochrome P450 3A4 (Homo sapiens, UniProt P08684); experiment: Inhibition of CYP3A4 after 30 mins; assay type: ADME
[7] = AUC in Beagle dog at 3 mg/kg, po; assay type: ADME, organism-based, Canis lupus familiaris; parameters: dose 3 mg/kg, route oral; conditions: plasma
[8] = test system: Rattus norvegicus; experiment: Antihypertensive activity in telemetered double-transgenic rat assessed as decrease in blood pressure at 3 mg/kg, po after 2 days; assay type: functional
In short: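 Telemetered double-transgenic rats (n = 8) dosed orally at 3 mpk. Blood pressure monitored by telemetry; maximum fall in mm Hg and duration of action recorded.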

[9] = Oral bioavailability in Sprague-Dawley rat at 30 mg/kg; assay type: ADME, organism-based; conditions: in vivo
[10] = Clearance in Beagle dog at 3 mg/kg, po and 1 mg/kg, iv; assay type: ADME, organism-based, Canis lupus familiaris; conditions: in vivo
[11] = AUC in Sprague-Dawley rat at 30 mg/kg, po; assay type: ADME, organism-based; parameters: dose 30 mg/kg, route oral; conditions: plasma
[12] = Clearance in Sprague-Dawley rat at 30 mg/kg, po and 5 mg/kg, iv; assay type: ADME, organism-based; conditions: in vivo
[13] = Half life in Beagle dog at 3 mg/kg, po and 1 mg/kg, iv; assay type: ADME, organism-based, Canis lupus familiaris; conditions: in vivo
[14] = Volume of distribution at steady state in Sprague-Dawley rat at 30 mg/kg, po and 5 mg/kg, iv; assay type: ADME, organism-based; conditions: in vivo, read-out: Vdss
[15] = Half life in Sprague-Dawley rat at 30 mg/kg, po and 5 mg/kg, iv; assay type: ADME, organism-based; conditions: in vivo

Sequence of Cytochrome P450 3A4 (P08684 whole entry): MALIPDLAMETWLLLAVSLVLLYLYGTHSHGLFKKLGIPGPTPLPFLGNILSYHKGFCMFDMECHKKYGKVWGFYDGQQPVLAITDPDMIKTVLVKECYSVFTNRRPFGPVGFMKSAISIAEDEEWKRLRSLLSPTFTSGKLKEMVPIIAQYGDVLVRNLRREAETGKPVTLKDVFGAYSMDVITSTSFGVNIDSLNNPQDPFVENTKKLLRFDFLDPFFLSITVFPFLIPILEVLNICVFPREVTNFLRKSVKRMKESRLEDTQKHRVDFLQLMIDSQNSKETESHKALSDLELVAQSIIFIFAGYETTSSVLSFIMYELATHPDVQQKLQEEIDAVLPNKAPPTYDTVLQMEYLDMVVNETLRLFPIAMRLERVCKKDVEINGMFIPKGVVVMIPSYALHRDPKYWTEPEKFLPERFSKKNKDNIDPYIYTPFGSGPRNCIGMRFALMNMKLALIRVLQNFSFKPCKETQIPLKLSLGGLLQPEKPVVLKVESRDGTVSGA

SMILES	IC50 [1] [nM]	IC50 [2] [nM]	other results
Cc1cc(Cl)c(OCCCc2ccc(CC(CN)C(=O)N(Cc3cccc(Cl)c3Cl)C3CC3)cc2)c(Cl)c1 (stereo unspecified)	0.4	29	
Cc1cc(Cl)c(OCCCc2ccc(C[C@@H](CN)C(=O)N(Cc3cc(CCCC#N)ccc3Cl)C3CC3)cc2)c(Cl)c1	0.11	4.6	
CC(=O)N(C)Cc1ccc(Cl)c(CN(C(=O)C(CN)Cc2ccc(CCCOc3c(Cl)cc(C)cc3Cl)cc2)C2CC2)c1 (stereo unspecified)	2.9	250	
NCC(Cc1ccc(CCCOc2c(F)ccc(F)c2Cl)cc1)C(=O)N(Cc1cccc(Cl)c1Cl)C1CC1 (racemic)	0.79	21	
CNCC(Cc1ccc(CCCOc2c(F)ccc(F)c2Cl)cc1)C(=O)N(Cc1cccc(Cl)c1Cl)C1CC1 (stereo unspecified)	1.9	350	
Cc1cc(Cl)c(OCCCc2ccc(CC(CN)C(=O)N(Cc3cc(CCCN(C)C)ccc3Cl)C3CC3)cc2)c(Cl)c1 (stereo unspecified)	1.5	103	
COCCCc1cc(CN(C(=O)C(CN)Cc2ccc(CCCOc3c(Cl)cc(C)cc3Cl)cc2)C2CC2)c(Cl)c[n+]1[O-] (stereo unspecified)	0.3	1.8	
COCCc1ccc(Cl)c(CN(C(=O)C(CN)Cc2ccc(CCCOc3c(Cl)cc(C)cc3Cl)cc2)C2CC2)c1 (stereo unspecified)	0.19		
CC(CN)(Cc1ccc(CCCOc2c(F)ccc(F)c2Cl)cc1)C(=O)N(Cc1cccc(Cl)c1Cl)C1CC1 (stereo unspecified)	210		
O=C(C(CNCc1ccccc1)Cc1ccc(CCCOc2c(F)ccc(F)c2Cl)cc1)N(Cc1cccc(Cl)c1Cl)C1CC1 (stereo unspecified)	260		
Cc1cc(Cl)c(OCCCc2ccc(CC(CN)C(=O)N(Cc3cc(CCCO)ccc3Cl)C3CC3)cc2)c(Cl)c1 (stereo unspecified)	0.09	6.4	
Cc1cc(Cl)c(OCCCc2ccc(CC(CN)C(=O)N(Cc3cc(CCC#N)ccc3Cl)C3CC3)cc2)c(Cl)c1 (stereo unspecified)	0.27	10	
NCCC(CC(=O)N(Cc1cccc(Cl)c1Cl)C1CC1)c1ccc(CCCOc2c(F)ccc(F)c2Cl)cc1 (stereo unspecified)	650		
COCCOc1ccc(Cl)c(CN(C(=O)C(CN)Cc2ccc(CCCOc3c(Cl)cc(C)cc3Cl)cc2)C2CC2)c1 (stereo unspecified)	0.21		
COCCCc1ccc(Cl)c(CN(C(=O)[C@H](CN)Cc2ccc(CCCOc3c(Cl)cc(C)cc3Cl)cc2)C2CC2)c1	0.09	2.4	Activity [3]: <5%; Vd [4]: 8.4 L/kg; bioavailability [5]: 32%; IC50 [6]: 130 nM; AUC [7]: 1.3 µM·h; Activity [8]: 27 mmHg; bioavailability [9]: 41%; clearance [10]: 16 mL/min/kg; AUC [11]: 8.3 µM·h; clearance [12]: 35 mL/min/kg; half-life [13]: 17 h; Vd [14]: 12 L/kg; half-life [15]: 6 h
COCCCc1cc(CN(C(=O)[C@@H](CN)Cc2ccc(CCCOc3c(Cl)cc(C)cc3Cl)cc2)C2CC2)cc(OCCOC)c1			Vd [4]: 15 L/kg; bioavailability [5]: 36%; IC50 [6]: 1300 nM; AUC [7]: 0.7 µM·h; Activity [8]: 35 mmHg; bioavailability [9]: 48%; clearance [10]: 35 mL/min/kg; AUC [11]: 27.5 µM·h; clearance [12]: 13 mL/min/kg; half-life [13]: 7.5 h; Vd [14]: 3.6 L/kg; half-life [15]: 4 h
COCCCc1cc(CN(C(=O)C(CN)Cc2ccc(CCCOc3c(Cl)cc(C)cc3Cl)cc2)C2CC2)c(Cl)cn1 (stereo unspecified)	0.19	2.2	
COCCCc1ccc(Cl)c(CN(C(=O)C(CN)Cc2ccc(CCCOc3c(Cl)cc(C)cc3Cl)cc2)C2CC2)c1 (racemic)	0.26	5.8	
COCCCc1cc(Cl)c(Cl)c(CN(C(=O)C(CN)Cc2ccc(CCCOc3c(Cl)cc(C)cc3Cl)cc2)C2CC2)c1 (stereo unspecified)	0.26	31	
